In the library only some 9.4% were active in any assay of this set; here they are far more common.
T cruzi repl = inhibitors of intracellular T. cruzi growth, primary screen, luminescence, NIH3T3 host cells; inhibition, % (concentration not given with the values); T. cruzi beta-gal in NIH3T3, 90 h; AID 1885, 2009; 1.4% of 300,000 active;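 active = mean inhibition across valid replicates above about 55%, limit read from the data; inconclusive = mean below that limit but half or more replicates reach it; inactive = mean below it, under half of replicates reach it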;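 also: signal also drops with host cell toxicity which is not excluded here; higher percent means less beta-gal luminescence so fewer parasites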
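System: NIH/3T3 fibroblasts plus reporter T. cruzi. Medium: DMEM plus 2% FBS. Probe or stimulus: 5000 reporter trypomastigotes per well. Compound: single 50 nL compound addition per well in DMSO. Incubation: co-culture of at least 90 h after 3 h attachment. Detection: GalScreen β-gal luminescence, detergent lysis, 60 min. Evaluation: parasite load inhibition, %.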
Lmaj promast = Leishmania major promastigote growth inhibition, primary screen; Leishmania major promastigotes, resazurin fluorescence viability; inhibition, % at 10 µM; 9% of 200,000 active; AID 1063, 2008; in the data active = inhibition above about 50%;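 also: promastigotes grown with compound for 44 hours at 28 °C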
Beta cell apopt = inhibitors of cytokine-induced beta cell apoptosis, primary screen, luminescence; INS-1E cytokine-induced death, ATP luminescence, 48 h; percent of positive-control rescue, neutral wells zero; protection from apoptosis, % (test concentration not listed); 0.8% of 300,000 active; AID 435005, 2010;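 active = Every replicate reaches about 75%, or at least half do and their mean reaches it too, limit read from the data; inconclusive = At least half of replicates reach the limit but their mean does not; inactive = Under half of replicates reach the limit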;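 also: higher means more ATP so stronger rescue from cytokine killing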
Mdm2 MdmX PPI = inhibitors of human Mdm2-MdmX association, primary screen, cell-based, luminescence, split luciferase, SaOS-2, uHTS; Protein Mdm4 (Homo sapiens) + E3 ubiquitin-protein ligase Mdm2 (Homo sapiens), …; SaOS-2 split-luciferase Mdm2/MdmX complementation; inhibition, % at 8 µM; 3% of 330,000 active;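 active = inhibition of at least 50% at 8 µM in the primary screen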
Target sequence (O15151 whole entry, looked up): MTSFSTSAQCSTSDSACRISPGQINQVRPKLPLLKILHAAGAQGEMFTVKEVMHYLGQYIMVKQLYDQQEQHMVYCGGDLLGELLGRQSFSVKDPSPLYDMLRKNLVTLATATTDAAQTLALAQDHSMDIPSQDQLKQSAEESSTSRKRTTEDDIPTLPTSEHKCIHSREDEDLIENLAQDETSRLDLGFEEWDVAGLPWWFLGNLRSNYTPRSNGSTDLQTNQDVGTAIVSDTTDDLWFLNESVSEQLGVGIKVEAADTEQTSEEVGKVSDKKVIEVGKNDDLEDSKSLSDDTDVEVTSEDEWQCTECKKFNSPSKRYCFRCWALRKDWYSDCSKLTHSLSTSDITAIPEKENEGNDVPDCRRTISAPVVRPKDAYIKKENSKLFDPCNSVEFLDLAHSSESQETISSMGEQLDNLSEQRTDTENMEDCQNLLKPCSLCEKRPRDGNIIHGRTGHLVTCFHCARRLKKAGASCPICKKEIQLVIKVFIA
Target sequence (Q00987 whole entry, looked up): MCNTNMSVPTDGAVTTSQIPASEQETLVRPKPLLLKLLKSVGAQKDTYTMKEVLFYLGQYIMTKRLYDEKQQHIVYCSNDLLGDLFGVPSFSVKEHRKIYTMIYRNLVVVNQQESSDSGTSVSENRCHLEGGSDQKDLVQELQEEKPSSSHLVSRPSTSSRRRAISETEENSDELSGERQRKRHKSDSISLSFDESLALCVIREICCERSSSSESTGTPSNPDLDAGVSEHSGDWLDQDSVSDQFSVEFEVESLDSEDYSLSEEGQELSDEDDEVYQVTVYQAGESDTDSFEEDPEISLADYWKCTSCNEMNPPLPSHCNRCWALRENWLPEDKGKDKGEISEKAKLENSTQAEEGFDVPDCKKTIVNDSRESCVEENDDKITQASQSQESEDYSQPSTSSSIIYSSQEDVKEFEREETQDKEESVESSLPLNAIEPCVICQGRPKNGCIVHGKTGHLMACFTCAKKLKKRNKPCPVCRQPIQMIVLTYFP
SKKanGAS inh = S. pyogenes SKKanGAS growth inhibitors in kanamycin, primary screen, streptokinase expression inhibitor project, SKKanGAS strain, BacTiter-Glo luminescence; 6 h; inhibition, % at 7.5 µM; 1.3% of 300,000 active; AID 1662, 2009;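 active = mean replicate score, as percent of positive control median, at least 50; inconclusive = mean below 50 but one replicate at or above 50; inactive = mean and every replicate below 50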;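 also: strain carries kanamycin resistance gene driven by streptokinase promoter and grows in 40 µg/ml kanamycin; loss of luminescence reflects streptokinase promoter inhibition or plain growth inhibition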
CSC inhib = cancer stem cell viability inhibitors, primary screen, luminescence | inhibition, % at 7.5 µM | cancer stem cell-like cells viability | AID 2717, 2010 | 1.1% of 300,000 active; in the data active = inhibition above about 75%; inconclusive = no clear call, values can overlap the other calls; tested in HMLE shEcad cells
L major 1uM = Leishmania major promastigote growth inhibition, confirmation, 1 µM repeat of primary hits; shares compounds with Lmaj promast; L. major promastigote growth, resazurin fluorescence, 48 h; inhibition, % at 1 µM; 13% of 1,100 active; AID 1258, 2008;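 active = inhibition above about 50% in both repeat tests, limit read from the data; inconclusive = one repeat under the set limit, the other over it; inactive = both repeats under the set limit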
A number is an active result; 0 = inactive; ? = inconclusive; - = not tested or not shown.

SMILES	T cruzi repl	Lmaj promast	Beta cell apopt	Mdm2 MdmX PPI	SKKanGAS inh	CSC inhib	L major 1uM
O=C(NC1CCCC1)c1cnn2c(C(F)(F)F)cc(-c3ccco3)nc12	0	0	0	0	0	0	-
Cc1noc(C)c1S(=O)(=O)NCCCN1CCN(Cc2ccccc2)CC1	0	92	0	0	0	0	0
Cc1ccccc1OCC(=O)NNC(=O)CCN1C(=O)c2ccccc2C1=O	0	0	0	0	0	0	-
Cc1nn(CC(O)c2ccccc2)c(C)c1Br (stereo not given)	0	0	0	0	0	0	-
O=C1c2cccc3cccc(c23)C(=O)N1Nc1ccccc1	0	0	0	0	0	0	-
COc1ccc(-c2cc(C(=O)N3CCCC3)c3ccccc3n2)cc1	0	-	0	0	0	0	-
O=C(CC(Nc1ccccc1)C(=O)O)c1ccccc1 (stereo not given)	0	-	0	0	0	0	-
COc1cccc(NC(=O)COC(=O)C2C3CC4OC(=O)C2C4C3)c1 (stereo not given)	0	-	0	0	0	0	-
CSCCC(NC(=O)c1cccc([N+](=O)[O-])c1)C(=O)O (stereo not given)	0	79	0	0	0	0	0
Cn1c(-c2ccc(-c3ccccc3)cc2)c[nH]c1=S	0	57	0	0	0	0	0
COc1ccccc1NC(=S)N(Cc1ccco1)Cc1cc2cccc(C)c2[nH]c1=O	0	100	0	0	0	0	0
CC(C)N1C(=S)N(Cc2ccco2)C(=O)C1CC(=O)Nc1ccccc1 (stereo not given)	0	0	-	0	0	-	-
CN(CCc1ccccc1)C(=O)CCc1nnc(Cc2ccc3c(c2)OCO3)o1	0	-	0	0	0	0	-
Cc1cc(C)c(C(CC(=O)c2cccs2)C(C#N)C#N)c(C)c1 (stereo not given)	0	92	0	0	0	?	0
O=C(NNC(=O)C12CC3CC(CC(C3)C1)C2)c1ccccc1F	0	-	0	0	0	0	-
COc1cc(/C=N/NC(N)=S)cc(Br)c1OCc1ccccc1F	0	99	0	0	0	0	0
NNc1nc(-c2ccccc2)cc(-c2ccccc2)n1	0	91	0	0	0	80	0
CCCN1CCC(N(CCc2ccccc2)Cc2ccccc2)CC1	0	-	0	0	0	0	-
CCCCCCc1cc2cc(C(N)=O)c(=N)oc2cc1O	0	0	0	0	0	0	-
Cc1ccc(-c2cn(-c3ccccc3)c3[n+]2CCCS3)cc1	0	100	111	0	0	0	0
O=C(CSc1ccc2ccccc2n1)NCCCN1CCCC1=O	-	-	0	0	-	0	-
O=[N+]([O-])c1ccccc1Oc1ccc(C(F)(F)F)cn1	0	0	0	0	0	0	-
CC(=O)c1cccc(NC(=O)C(C)OC(=O)c2cccc(S(=O)(=O)N3CCN(C)CC3)c2)c1 (stereo not given)	-	-	0	0	-	0	-
COc1ccc(CSC2=NCCN2)cc1Cl	?	99	0	0	0	0	0
CC(C)(C)NC(=O)C(c1ccc(F)cc1)N(CCc1ccccc1)C(=O)c1ccn[nH]1 (stereo not given)	0	0	0	0	0	0	-
SMILES	T cruzi repl	Lmaj promast	Beta cell apopt	Mdm2 MdmX PPI	SKKanGAS inh	CSC inhib	L major 1uM
Cc1ccc2c(c1)NC(=O)c1cc([N+](=O)[O-])ccc1O2	0	0	0	0	0	0	-
CCC(CC)C(=O)Nc1cccc(C(=O)Nc2ccc(S(N)(=O)=O)cc2)c1	0	0	-	0	0	0	-
CC(SCC(=O)NC12CC3CC(CC(C3)C1)C2)C(=O)O (stereo not given)	0	56	0	0	0	0	0
CCOC(=O)/C(C(=O)Nc1ccccc1Cl)=C1/NC(C)(C)Cc2ccccc21	0	0	0	0	0	0	-
Cn1c(=O)c(C(=O)CN2CC(=O)Nc3ccccc32)c(N)n(Cc2ccccc2)c1=O	0	0	0	0	0	0	-
Cc1ccc(C2C(N)C(=O)N2c2ccc(C)cc2)cc1 (stereo not given)	0	-	0	0	0	0	-
O=C(C(=O)N1CCCCC1)c1c(-c2ccccc2)[nH]c2ccccc12	0	-	0	0	0	0	-
O=C(Oc1ccc2c(c1)OCO2)c1ccc(F)cc1Cl	0	0	0	0	0	0	-
Cc1ccc(-n2nnnc2C(Cl)c2nnnn2-c2ccc(C)cc2)cc1	55	99	-	-	0	-	0
CCN(CC)c1ccc(NC(=O)c2ccc(Br)o2)c(C)c1	0	57	0	0	0	0	0
O=[N+]([O-])c1cc(S(=O)(=O)Nc2ccccc2)ccc1-n1nnc2ccccc21	0	66	0	0	0	0	0
CCOC(=O)c1nc2sc3c(c2c(=O)n1C(C)C(=O)OCC)CCCC3 (stereo not given)	0	0	0	0	0	0	-
Cc1ccc(C2N3CC4([N+](=O)[O-])CN2CC([N+](=O)[O-])(C3)C4(C)C)cc1 (stereo not given)	0	65	0	0	0	0	0
Cn1cc(CN2CCC(CO)CC2)c(-c2ccc(Oc3ccccc3)cc2)n1	0	97	0	0	0	0	75
O=C(CN1CCc2ccccc2C1)N1CCN(S(=O)(=O)c2ccccc2)CC1	0	90	0	0	0	0	0
Clc1ccc(-c2nnc(-c3ccccc3)c(N3CCSCC3)n2)cc1	0	0	0	0	0	0	-
Cc1ccc(C(CNS(=O)(=O)c2ccc(Br)cc2)N2CCN(C)CC2)cc1 (stereo not given)	0	-	0	0	0	0	-
CC(=O)Nc1ccc(S(=O)(=O)Nc2cccc(-c3nc4cc(C)ccc4o3)c2)cc1	0	-	0	0	0	0	-
CCOC(=O)N1CCC(NS(=O)(=O)c2cc3c(cc2Cl)NC(=O)CO3)CC1	0	55	0	0	0	0	0
Cc1ccc(S(=O)(=O)N2CCC(=O)N(C(COCc3ccc(C(F)(F)F)cc3)Cc3ccccc3)CC2)cc1 (stereo not given)	0	73	0	0	0	0	0
O=C(Cn1cnc2ccccc2c1=O)NNC(=O)c1ccccc1	0	-	0	0	0	0	-
O=C(Nc1cccc(-c2nnn(CC(=O)N3CCc4ccccc4C3)n2)c1)C1CCC1	0	99	-	0	0	-	0
CCOCCCN(C(=O)c1snc(C(N)=O)c1N)C(C(=O)NC1CCCC1)c1ccc(F)cc1 (stereo not given)	0	-	0	0	0	0	-
Cc1c(C(=O)O)oc2c1/C(=N\O)CCC2	0	54	0	0	0	0	0
CC(=O)c1c(C)[nH]c(C(=O)Nc2ccccc2N2CCOCC2)c1C	0	0	0	0	0	0	-
Cc1cccc(NC(=O)CN2C(=O)CCS(=O)(=O)c3ccccc32)c1C	0	-	0	0	0	0	-
Cc1ccc(/C=N/NC(=O)c2nnn(-c3nonc3N)c2C(C)C)o1	0	-	0	0	0	0	-

Screens deposited in PubChem BioAssay by several laboratories.
